# “And” between values parts separate entries of the source, which are not always exact repeats. Equal values may be shown once.
# Test system: U2OS
# Assay: Multiplex assay against U2OS
# Type: toxicity, cell-based
# Settings: human
# In short: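 Per cents of healthy-nucleus cells form the tubulin, mitochondrial-mass and membrane-permeability phenotype values. Live cells were stained at seeding with Hoechst33342, BioTracker Green Microtubule Cytoskeleton Dye, MitoTracker Red and Annexin V Alexa Fluor 680. After compound addition they were imaged on a CQ1 microscope at 37°C and 5% CO2, and CellPathfinder machine-learning gating split them into Hoechst high-intensity objects or normal cells, normal cells into healthy, pyknosed or fragmented nuclei, and pyknosed cells into mitotic or apoptotic.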
# [1] = 12 h, 1 µM, compound concentration 1 uM
# [2] = 12 h, 10 µM, compound concentration 10 uM
# [3] = 24 h, 1 µM, compound concentration 1 uM
# [4] = 24 h, 10 µM, compound concentration 10 uM
# [5] = 48 h, 1 µM, compound concentration 1 uM
# [6] = 48 h, 10 µM, compound concentration 10 uM
smiles,measurement,setting,value
COc1ccc2c(c1OCc1ccccc1)C[C@@H](C(=O)O)N(C(=O)C(c1ccccc1)c1ccccc1)C2 [OLODANRIGAN],Population Apoptotic (%),[1],82% and 66%
same,Population Fragmented Nuclei (%),[1],31% and 18%
same,Population Healthy Nuclei (%),[1],59% and 75%
same,Population Hoechst High Intensity Objects (%),[1],2% and 3%
same,Population Membrane Permeable-Phenotype (%),[1],4% and 6%
same,Population Mitochondria Different-Phenotype (%),[1],0% and 4%
same,Population Mitotic Cells (%),[1],17% and 33%
same,Population Normal (%),[1],97% and 96%
same,Population Pyknosed Nuclei (%),[1],8% and 5%
same,Population Tubulin-Different-Phenotype (%),[1],1% and 2%
same,Total Cell Count,[1],286 and 112
same,Population Apoptotic (%),[2],78% and 81%
same,Population Fragmented Nuclei (%),[2],30% and 26%
same,Population Healthy Nuclei (%),[2],64% and 63%
same,Population Hoechst High Intensity Objects (%),[2],1% and 0%
same,Population Membrane Permeable-Phenotype (%),[2],6% and 2%
same,Population Mitochondria Different-Phenotype (%),[2],1%
same,Population Mitotic Cells (%),[2],21% and 18%
same,Population Normal (%),[2],98% and 99%
same,Population Pyknosed Nuclei (%),[2],5% and 10%
same,Population Tubulin-Different-Phenotype (%),[2],2%
same,Total Cell Count,[2],273 and 110
same,Population Apoptotic (%),[3],87% and 55%
same,Population Fragmented Nuclei (%),[3],25% and 18%
same,Population Healthy Nuclei (%),[3],64% and 74%
same,Population Hoechst High Intensity Objects (%),[3],0% and 2%
same,Population Membrane Permeable-Phenotype (%),[3],2% and 9%
same,Population Mitochondria Different-Phenotype (%),[3],0% and 6%
same,Population Normal (%),[3],99% and 97%
same,Population Pyknosed Nuclei (%),[3],10% and 6%
same,Population Tubulin-Different-Phenotype (%),[3],2% and 5%
same,Total Cell Count,[3],311 and 143
same,Population Apoptotic (%),[4],83% and 50%
same,Population Fragmented Nuclei (%),[4],27% and 22%
same,Population Healthy Nuclei (%),[4],66% and 72%
same,Population Hoechst High Intensity Objects (%),[4],1% and 0%
same,Population Membrane Permeable-Phenotype (%),[4],4%
same,Population Mitochondria Different-Phenotype (%),[4],0% and 1%
same,Population Normal (%),[4],98% and 100%
same,Population Pyknosed Nuclei (%),[4],5% and 4%
same,Population Tubulin-Different-Phenotype (%),[4],1% and 2%
same,Total Cell Count,[4],318 and 123
same,Population Apoptotic (%),[5],91% and 78%
same,Population Fragmented Nuclei (%),[5],22% and 14%
same,Population Healthy Nuclei (%),[5],70% and 77%
same,Population Hoechst High Intensity Objects (%),[5],3% and 4%
same,Population Membrane Permeable-Phenotype (%),[5],4% and 3%
same,Population Mitochondria Different-Phenotype (%),[5],1% and 3%
same,Population Mitotic Cells (%),[5],8% and 21%
same,Population Normal (%),[5],96% and 95%
same,Population Pyknosed Nuclei (%),[5],7%
same,Population Tubulin-Different-Phenotype (%),[5],2%
same,Total Cell Count,[5],483 and 184
same,Population Apoptotic (%),[6],88% and 85%
same,Population Fragmented Nuclei (%),[6],20% and 18%
same,Population Healthy Nuclei (%),[6],71% and 77%
same,Population Hoechst High Intensity Objects (%),[6],1%
same,Population Membrane Permeable-Phenotype (%),[6],5% and 7%
same,Population Mitochondria Different-Phenotype (%),[6],1% and 6%
same,Population Mitotic Cells (%),[6],11% and 14%
same,Population Normal (%),[6],98%
same,Population Pyknosed Nuclei (%),[6],8% and 4%
same,Population Tubulin-Different-Phenotype (%),[6],3% and 5%
same,Total Cell Count,[6],451 and 163

# — ChEMBL document CHEMBL5724801, “EUbOPEN Chemogenomics Library - Multiplex” (2024)
